Test results published in ChEMBL document CHEMBL1909591, “Design, synthesis, and SAR studies of novel polycyclic acids as potent and selective inhibitors of human 11β-hydroxysteroid dehydrogenase type 1 (11β-HSD-1)” (Bioorg Med Chem Lett, 2011).
Active and inactive are the calls of the source. The rule behind the calls is not given here.

Assays:
[1] = system: Mus musculus; experiment: (§1) AUC (0 to 8 hrs) in mouse at 10 umol/kg; format: ADME, organism-based, Plasma; design: dose 10 umol/kg, time < 8 hr; conditions: in vivo, 8 h, BLD = below limit of detection
How it was run: (§2)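 Oral dosing in mice, with the compound in water containing 0.5% methocel and 0.1% Tween 80. Plasma concentrations were measured at 1, 4 and 8 h after dosing.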

[2] = biological target: 11-beta-hydroxysteroid dehydrogenase 1 (Homo sapiens, UniProt P28845); experiment: Inhibition of human 11beta-HSD-1
[3] = biological target: 11-beta-hydroxysteroid dehydrogenase type 2 (Homo sapiens) (UniProt P80365); experiment: Inhibition of human 11beta-HSD-2
[4] = Drug metabolism in mouse liver microsomes assessed as half life of glucuronidation at 10 uM over 30 mins by LC-MS analysis in the presence of UDGPA; format: ADME, Microsome; conditions: for t1/2: microsomes, 0.5 h, 10 µM
[5] = (§3) Drug metabolism in human liver microsomes assessed as half life of glucuronidation at 10 uM over 30 mins by LC-MS analysis in the presence of UDGPA; format: ADME, Microsome; conditions: liver microsomes
[6] = biological target: 11-beta-hydroxysteroid dehydrogenase 1 (Mus musculus, UniProt P50172); experiment: Inhibition of mouse 11beta-HSD-1
[7] = system: Mus musculus; experiment: (§4) Cmax in mouse at 10 umol/kg; format: ADME, organism-based; design: dose 10 umol/kg; conditions: in vivo, BLD = below limit of detection; how it was run: as §2
[8] = biological target: T1, 11-beta-hydroxysteroid dehydrogenase type 2 (Homo sapiens) (UniProt P80365); experiment: Inhibition of human 11beta-HSD-2 at 10 uM
T1 sequence (whole entry): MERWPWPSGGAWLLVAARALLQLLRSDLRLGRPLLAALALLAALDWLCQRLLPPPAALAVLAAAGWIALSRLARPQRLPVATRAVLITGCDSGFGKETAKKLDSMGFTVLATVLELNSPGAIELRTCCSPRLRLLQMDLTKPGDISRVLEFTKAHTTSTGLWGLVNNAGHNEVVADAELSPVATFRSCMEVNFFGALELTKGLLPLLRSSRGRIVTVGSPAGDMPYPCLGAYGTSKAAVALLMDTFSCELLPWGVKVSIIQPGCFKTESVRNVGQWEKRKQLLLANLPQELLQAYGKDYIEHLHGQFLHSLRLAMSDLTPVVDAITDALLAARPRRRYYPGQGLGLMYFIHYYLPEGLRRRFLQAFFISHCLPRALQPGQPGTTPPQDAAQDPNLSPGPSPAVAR

[9] = as §1; format: ADME, organism-based, Plasma; design: dose 10 umol/kg, time < 8 hr; conditions: plasma, 10 umol/kg; how it was run: as §2
[10] = (§5) Metabolic stability in mouse liver microsomes assessed as compound remaining after 10 mins; format: ADME, Microsome; conditions: liver microsomes, read-out: Stability
[11] = (§6) Metabolic stability in human liver microsomes assessed as compound remaining after 10 mins; format: ADME, Microsome; conditions: liver microsomes, read-out: Stability
[12] = as §4; format: ADME, organism-based; design: dose 10 umol/kg; conditions: in vivo, 10 umol/kg; how it was run: as §2
[13] = system: Liver; experiment: as §5; format: ADME, Microsome; conditions: microsomes, 10 min
[14] = system: Liver microsomes; experiment: as §6; format: ADME, Microsome; conditions: microsomes, 10 min
[15] = system: Liver microsomes; experiment: as §3; format: ADME, Microsome; conditions: microsomes, 0.5 h, 10 µM
[16] = biological target: T2, Peroxisome proliferator-activated receptor gamma (Homo sapiens) (UniProt P37231); experiment: Activation of PPARgamma up to 30 uM
T2 sequence (whole entry): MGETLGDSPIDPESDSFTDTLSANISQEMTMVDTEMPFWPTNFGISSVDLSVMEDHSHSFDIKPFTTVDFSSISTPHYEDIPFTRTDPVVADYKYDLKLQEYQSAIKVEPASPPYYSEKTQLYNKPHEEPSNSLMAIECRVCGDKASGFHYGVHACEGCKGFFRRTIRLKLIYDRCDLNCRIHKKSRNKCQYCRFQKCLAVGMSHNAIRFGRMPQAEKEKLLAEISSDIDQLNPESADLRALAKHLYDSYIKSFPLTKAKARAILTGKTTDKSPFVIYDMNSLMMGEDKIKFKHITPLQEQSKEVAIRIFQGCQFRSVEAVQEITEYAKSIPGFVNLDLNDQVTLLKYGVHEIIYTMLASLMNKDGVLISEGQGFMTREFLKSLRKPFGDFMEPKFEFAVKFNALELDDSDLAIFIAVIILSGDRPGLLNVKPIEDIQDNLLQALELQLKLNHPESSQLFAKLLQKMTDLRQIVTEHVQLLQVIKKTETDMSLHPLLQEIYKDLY

[17] = biological target: Voltage-gated inwardly rectifying potassium channel KCNH2 (Homo sapiens, UniProt Q12809); experiment: Inhibition of human ERG
[18] = Cmax in mouse at 30 umol/kg; format: ADME, organism-based; design: dose 30 umol/kg; conditions: in vivo; how it was run: as §2
[19] = biological target: Cytochrome P450 2D6 (Homo sapiens, UniProt P10635); experiment: Inhibition of CYP2D6; format: ADME
[20] = biological target: Cytochrome P450 3A4 (Homo sapiens, UniProt P08684); experiment: Inhibition of CYP3A4; format: ADME
[21] = biological target: Cytochrome P450 2C19 (Homo sapiens, UniProt P33261); experiment: Inhibition of CYP2C19; format: ADME
[22] = biological target: T3, Peroxisome proliferator-activated receptor delta (Homo sapiens) (UniProt Q03181); experiment: Activation of PPARdelta up to 30 uM
T3 sequence (whole entry): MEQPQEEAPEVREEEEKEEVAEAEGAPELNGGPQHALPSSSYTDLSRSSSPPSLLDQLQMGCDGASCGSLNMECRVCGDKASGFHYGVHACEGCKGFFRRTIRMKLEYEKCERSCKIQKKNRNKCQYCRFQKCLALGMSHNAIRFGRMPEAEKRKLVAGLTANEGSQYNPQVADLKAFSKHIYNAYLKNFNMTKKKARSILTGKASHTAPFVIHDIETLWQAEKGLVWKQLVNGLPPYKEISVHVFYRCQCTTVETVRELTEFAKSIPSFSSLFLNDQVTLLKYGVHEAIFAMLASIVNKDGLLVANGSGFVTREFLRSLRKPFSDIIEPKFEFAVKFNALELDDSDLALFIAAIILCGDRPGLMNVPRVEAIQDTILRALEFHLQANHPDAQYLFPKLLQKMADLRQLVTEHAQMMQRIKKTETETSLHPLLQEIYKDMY

[23] = biological target: T4, Nuclear receptor subfamily 1 group I member 2 (Homo sapiens, UniProt O75469); experiment: Transactivation of PXR
T4 sequence (O75469 whole entry): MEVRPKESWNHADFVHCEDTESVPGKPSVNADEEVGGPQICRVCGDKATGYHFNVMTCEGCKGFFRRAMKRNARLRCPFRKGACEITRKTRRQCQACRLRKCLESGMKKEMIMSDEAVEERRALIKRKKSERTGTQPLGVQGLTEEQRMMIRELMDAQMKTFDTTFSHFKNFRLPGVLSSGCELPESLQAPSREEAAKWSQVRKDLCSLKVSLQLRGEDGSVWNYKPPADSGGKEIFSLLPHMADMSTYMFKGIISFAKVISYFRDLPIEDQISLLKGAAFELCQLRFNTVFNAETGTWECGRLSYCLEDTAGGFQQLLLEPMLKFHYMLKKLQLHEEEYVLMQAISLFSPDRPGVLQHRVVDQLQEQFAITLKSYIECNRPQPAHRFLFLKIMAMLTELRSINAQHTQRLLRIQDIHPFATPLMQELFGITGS

[24] = biological target: T5, Cytochrome P450 1A2 (Homo sapiens, UniProt P05177); experiment: Inhibition of CYP1A2; format: ADME
T5 sequence (P05177 whole entry): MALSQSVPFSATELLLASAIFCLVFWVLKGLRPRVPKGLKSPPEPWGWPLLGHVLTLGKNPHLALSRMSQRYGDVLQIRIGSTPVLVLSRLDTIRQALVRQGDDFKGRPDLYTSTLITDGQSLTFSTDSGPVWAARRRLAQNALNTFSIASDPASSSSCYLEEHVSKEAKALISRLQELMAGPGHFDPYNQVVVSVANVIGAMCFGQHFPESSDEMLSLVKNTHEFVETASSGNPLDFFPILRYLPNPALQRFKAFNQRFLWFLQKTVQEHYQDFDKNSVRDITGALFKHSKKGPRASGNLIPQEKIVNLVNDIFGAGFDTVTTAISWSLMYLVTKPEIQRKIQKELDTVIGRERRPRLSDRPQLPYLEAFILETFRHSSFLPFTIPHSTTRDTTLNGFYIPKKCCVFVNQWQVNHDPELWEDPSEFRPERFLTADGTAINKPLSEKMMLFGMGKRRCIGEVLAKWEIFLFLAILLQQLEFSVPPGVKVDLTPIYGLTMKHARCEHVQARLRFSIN

[25] = AUC (0 to 8 hrs) in mouse at 30 umol/kg; format: ADME, organism-based; design: time < 8 hr, dose 30 umol/kg; conditions: plasma; how it was run: as §2
[26] = biological target: T6, Peroxisome proliferator-activated receptor alpha (Homo sapiens) (UniProt Q07869); experiment: Activation of PPARalpha up to 30 uM
T6 sequence (whole entry): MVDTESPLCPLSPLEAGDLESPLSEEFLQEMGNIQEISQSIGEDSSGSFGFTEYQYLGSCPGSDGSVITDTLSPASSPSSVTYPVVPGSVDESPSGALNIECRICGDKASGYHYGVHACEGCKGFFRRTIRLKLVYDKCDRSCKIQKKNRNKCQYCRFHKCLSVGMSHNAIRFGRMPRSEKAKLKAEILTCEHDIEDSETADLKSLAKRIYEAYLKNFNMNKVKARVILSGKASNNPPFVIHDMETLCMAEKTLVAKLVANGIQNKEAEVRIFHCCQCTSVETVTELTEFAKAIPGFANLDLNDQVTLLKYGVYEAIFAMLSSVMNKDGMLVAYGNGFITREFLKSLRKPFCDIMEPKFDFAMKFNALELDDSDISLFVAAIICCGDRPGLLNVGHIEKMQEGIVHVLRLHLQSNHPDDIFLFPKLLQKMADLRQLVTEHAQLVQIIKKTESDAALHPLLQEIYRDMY

[27] = biological target: Cytochrome P450 2C9 (Homo sapiens, UniProt P11712); experiment: Inhibition of CYP2C9; format: ADME
Chain of Cytochrome P450 2C9 (P11712 whole entry): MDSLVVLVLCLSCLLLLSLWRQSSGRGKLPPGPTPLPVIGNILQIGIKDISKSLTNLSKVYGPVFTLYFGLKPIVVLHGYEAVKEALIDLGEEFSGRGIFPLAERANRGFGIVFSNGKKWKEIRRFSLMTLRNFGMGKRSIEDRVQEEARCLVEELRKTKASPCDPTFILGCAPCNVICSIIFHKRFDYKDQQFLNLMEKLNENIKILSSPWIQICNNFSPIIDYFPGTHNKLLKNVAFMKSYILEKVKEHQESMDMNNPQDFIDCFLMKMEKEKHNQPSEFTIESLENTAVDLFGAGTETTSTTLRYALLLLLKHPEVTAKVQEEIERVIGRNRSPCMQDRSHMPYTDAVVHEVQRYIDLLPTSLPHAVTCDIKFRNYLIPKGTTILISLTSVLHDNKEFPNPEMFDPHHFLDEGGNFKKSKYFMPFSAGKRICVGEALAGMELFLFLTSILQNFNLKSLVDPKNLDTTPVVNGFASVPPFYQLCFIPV

Chain of 11-beta-hydroxysteroid dehydrogenase 1 (Mus musculus, UniProt P50172) (P50172 whole entry): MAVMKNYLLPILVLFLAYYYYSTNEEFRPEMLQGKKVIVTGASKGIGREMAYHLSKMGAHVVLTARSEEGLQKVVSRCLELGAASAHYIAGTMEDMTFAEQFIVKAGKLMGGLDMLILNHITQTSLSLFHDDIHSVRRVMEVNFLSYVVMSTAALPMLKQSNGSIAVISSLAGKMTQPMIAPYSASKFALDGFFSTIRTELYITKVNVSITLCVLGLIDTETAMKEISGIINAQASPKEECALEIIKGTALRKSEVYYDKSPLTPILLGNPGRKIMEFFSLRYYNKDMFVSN
Chain of 11-beta-hydroxysteroid dehydrogenase 1 (Homo sapiens, UniProt P28845) (P28845 whole entry): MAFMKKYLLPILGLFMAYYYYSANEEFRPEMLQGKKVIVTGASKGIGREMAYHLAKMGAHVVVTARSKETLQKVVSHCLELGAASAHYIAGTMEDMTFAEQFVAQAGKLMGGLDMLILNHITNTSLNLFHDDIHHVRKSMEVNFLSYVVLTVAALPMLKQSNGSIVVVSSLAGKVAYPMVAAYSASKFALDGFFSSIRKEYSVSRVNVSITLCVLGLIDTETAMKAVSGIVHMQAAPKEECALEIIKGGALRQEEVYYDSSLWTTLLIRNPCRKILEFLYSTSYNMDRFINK
Chain of Cytochrome P450 2D6 (P10635 whole entry): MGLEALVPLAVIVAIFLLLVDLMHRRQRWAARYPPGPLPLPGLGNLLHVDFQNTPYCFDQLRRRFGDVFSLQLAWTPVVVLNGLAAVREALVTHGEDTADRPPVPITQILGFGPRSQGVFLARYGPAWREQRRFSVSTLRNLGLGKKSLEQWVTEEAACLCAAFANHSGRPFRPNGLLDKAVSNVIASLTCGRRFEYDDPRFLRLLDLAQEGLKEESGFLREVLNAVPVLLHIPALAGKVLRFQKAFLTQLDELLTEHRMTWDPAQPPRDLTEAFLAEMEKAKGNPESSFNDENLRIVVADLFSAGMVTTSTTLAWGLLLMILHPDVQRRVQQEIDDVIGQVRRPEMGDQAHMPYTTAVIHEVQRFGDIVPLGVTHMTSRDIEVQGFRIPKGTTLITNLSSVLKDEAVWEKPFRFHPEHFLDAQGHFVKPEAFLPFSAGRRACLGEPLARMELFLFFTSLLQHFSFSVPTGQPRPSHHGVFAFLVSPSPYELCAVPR
Chain of Voltage-gated inwardly rectifying potassium channel KCNH2 (Q12809 whole entry): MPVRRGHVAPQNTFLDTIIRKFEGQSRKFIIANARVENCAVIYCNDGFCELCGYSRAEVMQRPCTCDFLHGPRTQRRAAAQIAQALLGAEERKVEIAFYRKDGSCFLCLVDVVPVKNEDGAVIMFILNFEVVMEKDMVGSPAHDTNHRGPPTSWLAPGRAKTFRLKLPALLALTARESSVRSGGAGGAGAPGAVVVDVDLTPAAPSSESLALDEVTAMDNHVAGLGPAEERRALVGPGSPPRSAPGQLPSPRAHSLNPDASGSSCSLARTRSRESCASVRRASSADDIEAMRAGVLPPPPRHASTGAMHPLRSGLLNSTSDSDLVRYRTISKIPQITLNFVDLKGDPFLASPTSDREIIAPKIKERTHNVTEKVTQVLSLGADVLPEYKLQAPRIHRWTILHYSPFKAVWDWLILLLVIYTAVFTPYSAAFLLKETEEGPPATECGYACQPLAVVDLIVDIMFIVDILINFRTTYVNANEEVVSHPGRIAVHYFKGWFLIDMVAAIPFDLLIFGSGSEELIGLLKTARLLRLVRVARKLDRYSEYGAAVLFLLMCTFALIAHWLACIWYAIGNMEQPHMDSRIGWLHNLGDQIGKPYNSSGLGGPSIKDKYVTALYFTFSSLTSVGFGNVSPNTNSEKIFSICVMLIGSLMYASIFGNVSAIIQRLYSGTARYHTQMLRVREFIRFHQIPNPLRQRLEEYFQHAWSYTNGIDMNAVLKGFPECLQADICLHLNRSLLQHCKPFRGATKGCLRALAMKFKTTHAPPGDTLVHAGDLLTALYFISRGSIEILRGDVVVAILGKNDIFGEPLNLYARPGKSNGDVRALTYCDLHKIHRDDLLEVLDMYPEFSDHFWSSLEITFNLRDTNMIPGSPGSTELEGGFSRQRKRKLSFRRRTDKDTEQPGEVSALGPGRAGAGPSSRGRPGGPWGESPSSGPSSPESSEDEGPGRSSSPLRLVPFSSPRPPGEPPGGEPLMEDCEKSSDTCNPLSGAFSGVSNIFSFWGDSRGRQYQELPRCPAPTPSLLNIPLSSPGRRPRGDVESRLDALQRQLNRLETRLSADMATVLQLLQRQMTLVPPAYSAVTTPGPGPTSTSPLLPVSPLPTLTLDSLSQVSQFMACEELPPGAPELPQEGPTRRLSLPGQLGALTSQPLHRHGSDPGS
Chain of Cytochrome P450 2C19 (P33261 whole entry): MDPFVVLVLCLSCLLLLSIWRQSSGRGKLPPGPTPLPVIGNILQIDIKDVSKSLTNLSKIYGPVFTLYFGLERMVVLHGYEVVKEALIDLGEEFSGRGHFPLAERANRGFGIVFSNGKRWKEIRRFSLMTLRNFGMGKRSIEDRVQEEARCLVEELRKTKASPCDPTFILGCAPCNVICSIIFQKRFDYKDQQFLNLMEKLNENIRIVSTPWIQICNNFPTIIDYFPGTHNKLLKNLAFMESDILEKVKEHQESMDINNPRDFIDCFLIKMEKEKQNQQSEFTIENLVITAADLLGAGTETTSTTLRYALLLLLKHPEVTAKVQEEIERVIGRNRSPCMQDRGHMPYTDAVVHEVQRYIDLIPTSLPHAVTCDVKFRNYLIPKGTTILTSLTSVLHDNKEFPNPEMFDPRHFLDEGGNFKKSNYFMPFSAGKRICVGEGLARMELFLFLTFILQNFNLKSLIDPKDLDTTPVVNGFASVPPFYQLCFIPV
Chain of Cytochrome P450 3A4 (P08684 whole entry): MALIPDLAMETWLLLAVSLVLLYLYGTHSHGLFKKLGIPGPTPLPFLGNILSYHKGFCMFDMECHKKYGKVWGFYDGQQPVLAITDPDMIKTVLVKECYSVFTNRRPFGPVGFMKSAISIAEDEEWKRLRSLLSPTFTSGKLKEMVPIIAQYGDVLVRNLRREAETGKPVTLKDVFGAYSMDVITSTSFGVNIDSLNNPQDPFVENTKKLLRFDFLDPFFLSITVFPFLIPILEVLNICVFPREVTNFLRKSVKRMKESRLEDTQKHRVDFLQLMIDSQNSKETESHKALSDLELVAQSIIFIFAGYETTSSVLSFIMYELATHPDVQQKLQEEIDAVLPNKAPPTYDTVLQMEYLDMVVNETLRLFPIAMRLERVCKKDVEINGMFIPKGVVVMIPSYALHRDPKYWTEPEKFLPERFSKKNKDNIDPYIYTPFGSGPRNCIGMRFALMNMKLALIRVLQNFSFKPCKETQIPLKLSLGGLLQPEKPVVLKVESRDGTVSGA

Structure (SMILES)	IC50 [2] [nM]	inhibition [3]	IC50 [6] [nM]	inhibition [8] [%]	AUC(0-t) at 8 h [9] [µM·h]	remaining at 10 min [10] [%]	remaining at 10 min [11] [%]	Cmax [12] [nM]	t1/2 [4] [min]	Stability [13] [%]	Stability [14] [%]	t1/2 [15] [min]	other results
O=C(O)CC1(c2ccc(F)cc2)C2CCCC1CCC2 (centres undefined)	3	inactive		< 50	0.3	73	100	60					
CC1(O)C2CC3CC(C2)C(CC(=O)O)(c2ccc(F)cc2)C1C3 (centres undefined)	48	inactive	4450	< 50	0.244			40	2.8	100	100	11	
O=C(O)CC1(c2ccc(F)cc2)CC2(CCCCC2)C1	153	inactive	1020	< 50		50	87						
O=C(O)CC1(c2ccc(F)cc2)C2CC3CC1CC(F)(C3)C2 (centres undefined)		inactive	1620	< 50	0.22	94	87	40					

Further lines, with some results ahead:

IC50 [2] [nM]	inhibition [3]	IC50 [6] [nM]	inhibition [8] [%]	AUC(0-t) at 8 h [9] [µM·h]	remaining at 10 min [10] [%]	remaining at 10 min [11] [%]	Cmax [12] [nM]	t1/2 [4] [min]	Stability [13] [%]	Stability [14] [%]	t1/2 [15] [min]	Structure (SMILES)	other results
425	inactive	> 10000	< 50									O=C(O)CC1(c2ccc(F)cc2)C2CC3CC1CC(O)(C3)C2 (centres undefined)	AUC [1]: BLD; half-life at 10 µM ([4]; liver microsomes): 8.8 min; half-life at 10 µM [5]: 35 min; Cmax [7]: BLD
24	inactive	113	< 50	4.1			1400	2.1	100	100	1.9	O=C(O)CC1(Cc2ccccc2)C2CC3CC(C2)CC1C3 (centres undefined)	
	inactive	4570	< 50					2.2	100	100	8.7	COC12CC3CC(C1)C(CC(=O)O)(c1ccc(F)cc1)C(C3)C2 (centres undefined)	AUC [1]: BLD; Cmax [7]: BLD
	inactive	120	< 50		48	78						O=C(O)CC1(c2ccc(F)cc2)C2CC3CC(C2)CC1C3 (centres undefined)	Activity [16]: inactive; inhibition (INH) [17]: Active; Cmax [18]: 480 nM; inhibition (INH) [19]: Active; inhibition (INH) [20]: Active; inhibition (INH) [21]: Active; Activity [22]: inactive; EC50 [23]: > 50000 nM; inhibition (INH) [24]: Active; AUC(0-t) at 8 h [25]: 2 µM·h; Activity [26]: inactive; inhibition (INH) [27]: Active
12	inactive	216	< 50	0.3			70	0.8	100	87	4.2	N#Cc1cccc(C2(CC(=O)O)C3CC4CC(C3)CC2C4)c1 (centres undefined)	
